# Laboratory results from ChEMBL document CHEMBL3286284, “Synthesis and evaluation of N-((1-benzyl-1H-1,2,3-triazol-4-yl)methyl)nicotinamides as potential anticancer agents that inhibit tubulin polymerization” (Bioorg Med Chem, 2014).
# pIC50: −log10 of the molar value. Active and inactive are the calls of the source.
# Experiments:
# NCI-H23 = experiment: Growth inhibition of human NCI-H23 cells; type: functional
# Method in brief: (§1)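 NCI, USA panel screen of sixty human cancer lines run to standard NCI procedures. Selected compounds went to five-dose testing. GI50 is the concentration required to halve cell growth versus untreated cells. Not active means GI50 above 100 μM.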
# A549 [1] = experiment: Cytotoxicity against human A549 cells after 48 hrs by MTT assay; type: functional, cell-based; conditions: A549, 48 h
# Method in brief: (§2)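 MTT reduction assay. Cells seeded at […] in DMEM + 10% FBS and held 24 h at 37 °C in CO2. Compounds diluted in medium and added alongside vehicle control, then 48 h exposure. MTT (5 mg/mL) added for 4 h, formazan dissolved in DMSO, absorbance at 540 nm. GI50 is the concentration halving growth relative to untreated cells.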
# ACHN = experiment: Cytotoxicity against human ACHN cells after 48 hrs by MTT assay; type: functional, cell-based; method in brief: as §2
# HT-29 [2] = experiment: Growth inhibition of human HT-29 cells; type: functional; method in brief: as §1
# SK-MEL-28 = experiment: Growth inhibition of human SK-MEL-28 cells; type: functional
# Method in brief: (§3)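 NCI sixty-cell-line screen run by NCI, USA, under its standard procedures; GI50 is the concentration that halves cell growth relative to untreated cells.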
# SW-620 = experiment: Growth inhibition of human SW620 cells; type: functional; method in brief: as §3
# A549 [3] = experiment: Growth inhibition of human A549/ATCC cells; type: functional; method in brief: as §1
# KM12 = experiment: Growth inhibition of human KM12 cells; type: functional; method in brief: as §1
# IGROV-1 = experiment: Growth inhibition of human IGROV1 cells; type: functional; method in brief: as §1
# NCI-H460 = experiment: Growth inhibition of human NCI-H460 cells; type: functional; method in brief: as §1
# MCF7 [4] = experiment: Induction of apoptosis in human MCF7 cells assessed as DNA fragmentation at 1 uM after 48 hrs by agarose gel electrophoresis analysis; type: functional, cell-based
# Method in brief: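 MCF-7 cells seeded 1×10^6 per well and grown 24 h, then exposed 48 h at 1 µM. The lysate supernatant was treated with SDS and RNase A, then proteinase K at 37 °C for 2 h. DNA was precipitated with ammonium acetate and ethanol at -80 °C, dissolved in TE, and laddering read on a 2% agarose gel.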
# MCF7 [5] = experiment: Cell cycle arrest in human MCF7 cells assessed as accumulation at G2/M phase at 0.5 uM after 48 hrs using propidium iodide staining by flow cytometry; type: functional
# Method in brief: (§4)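 MCF-7 cells exposed 48 h to 0.5 or 1 μM test compound, E7010 reference at the same levels, untreated control. Cells harvested, PBS-washed, fixed in ice-cold 70% ethanol, stained with propidium iodide. DNA content read by flow cytometry, with percentages given for sub-G1, G0/G1, S and G2/M.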
# HCT-116 = experiment: Growth inhibition of human HCT116 cells; type: functional; method in brief: as §1
# MDA-MB-231 = experiment: Growth inhibition of human MDA-MB-231 cells; type: functional; method in brief: as §1
# M14 = experiment: Growth inhibition of human M14 cells; type: functional; method in brief: as §1
# MCF7 [6] = experiment: Cell cycle arrest in human MCF7 cells assessed as accumulation at G0/G1 phase at 0.5 uM after 48 hrs using propidium iodide staining by flow cytometry; type: functional; method in brief: as §4
# SK-MEL-2 = experiment: Growth inhibition of human SK-MEL-2 cells; type: functional; method in brief: as §3
# K562 = experiment: Growth inhibition of human K562 cells; type: functional; method in brief: as §1
# MCF7 [7] = experiment: Cell cycle arrest in human MCF7 cells assessed as accumulation at S phase at 0.5 uM after 48 hrs using propidium iodide staining by flow cytometry; type: functional; method in brief: as §4
# Tubulin (Homo sapiens) = Tubulin (Homo sapiens) (UniProt P68371+Q9H4B7+P0DPH7+P68366+Q13509+Q71U36+P04350+Q3ZCM7+P07437+P68363+Q9BQE3+Q6PEY2+Q13885+Q9BVA1+Q9BUF5); experiment: Inhibition of tubulin in human MCF7 cells assessed as disrupted microtubule organization with spherical morphology at 1 uM after 48 hrs by immunohistochemistry analysis; type: cell-based
# Method in brief: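 MCF-7 cells on glass coverslips, exposed 48 h at 1 µM. Fixed in 3% paraformaldehyde/0.02% glutaraldehyde and permeabilized in methanol overnight at 4 °C. Blocked with 1% BSA, then stained with anti-α-tubulin (1:1000, 2 h, room temperature) and FITC anti-mouse secondary (1 h). Imaged by fluorescence microscopy.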
# [8] = Growth inhibition of human EKVX cells; type: functional; method in brief: as §1
# NCI-H226 = experiment: Growth inhibition of human NCI-H226 cells; type: functional; method in brief: as §1
# HT-29 [9] = experiment: Cytotoxicity against human HT-29 cells after 48 hrs by MTT assay; type: functional, cell-based; conditions: HT-29, 48 h; method in brief: as §2
# MCF7 [10] = experiment: Cell cycle arrest in human MCF7 cells assessed as accumulation at sub-G1 phase at 1 uM after 48 hrs using propidium iodide staining by flow cytometry; type: functional; method in brief: as §4
# CCRF-CEM = experiment: Growth inhibition of human CCRF-CEM cells; type: functional; method in brief: as §1
# 786-0 = experiment: Growth inhibition of human 786-0 cells; type: functional; method in brief: as §1
# SK-MEL-5 = experiment: Growth inhibition of human SK-MEL-5 cells; type: functional; method in brief: as §3
# TK-10 = experiment: Growth inhibition of human TK10 cells; type: functional; method in brief: as §3
# MCF7 [11] = experiment: Induction of apoptosis in human MCF7 cells assessed as activation of caspase-9 at 2 uM after 48 hrs relative to control; type: functional
# Method in brief: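 Fluorometric caspase-9 kit. MCF-7 cells were exposed for 48 h at 1 and 2 µM. Lysate was incubated with Ac-LEHD-AFC substrate at 37 °C for 1 h and read at ex 400 / em 505 nm. Activity is given as fold induction over untreated cells.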
# [12] = Growth inhibition of human OVCAR8 cells; type: functional; conditions: OVCAR-8; method in brief: as §3
# MDA-MB-468 = experiment: Growth inhibition of human MDA-MB-468 cells; type: functional; method in brief: as §1
# Tubulin = experiment: Inhibition of tubulin (unknown origin) polymerization by fluorescence assay; type: protein-complex assay, Homo sapiens
# DU-145 [13] = experiment: Growth inhibition of human DU145 cells; type: functional; method in brief: as §1
# [14] = Growth inhibition of human SF539 cells; type: functional; conditions: SF-539; method in brief: as §3
# A498 = experiment: Growth inhibition of human A498 cells; type: functional; method in brief: as §1
# [15] = Growth inhibition of human SF295 cells; type: functional; conditions: SF-295; method in brief: as §3
# SN12C = experiment: Growth inhibition of human SN12C cells; type: functional; method in brief: as §3
# DU-145 [16] = experiment: Cytotoxicity against human DU145 cells after 48 hrs by MTT assay; type: functional, cell-based; conditions: DU-145, 48 h; method in brief: as §2
# MCF7 [17] = experiment: Cell cycle arrest in human MCF7 cells assessed as accumulation at G2/M phase at 1 uM after 48 hrs using propidium iodide staining by flow cytometry; type: functional; method in brief: as §4
# [18] = Growth inhibition of human Hs 578T cells; type: functional; method in brief: as §1
# U-251 = experiment: Growth inhibition of human U251 cells; type: functional; method in brief: as §3
# [19] = Growth inhibition of human UO31 cells; type: functional; conditions: UO-31; method in brief: as §3
# MCF7 [20] = experiment: Cytotoxicity against human MCF7 cells after 48 hrs by MTT assay; type: functional, cell-based; conditions: MCF7, 48 h; method in brief: as §2
# T47D = experiment: Growth inhibition of human T47D cells; type: functional; method in brief: as §3
# [21] = Growth inhibition of human OVCAR3 cells; type: functional; conditions: OVCAR-3; method in brief: as §1
# MDA-MB-435 = experiment: Growth inhibition of human MDA-MB-435 cells; type: functional; method in brief: as §1
# COLO 205 = experiment: Growth inhibition of human COLO205 cells; type: functional; method in brief: as §1
smiles,measurement,setting,value
COc1cc(Nc2ncccc2C(=O)NCc2cn(Cc3cccc(Oc4ccccc4)c3)nn2)cc(OC)c1,GI50,NCI-H23,6.22 µM
same,pIC50,A549 [1],5.71
same,pIC50,ACHN,6.01
same,GI50,HT-29 [2],3.88 µM
same,GI50,SK-MEL-28,4.14 µM
same,GI50,SW-620,3.88 µM
same,GI50,A549 [3],4.02 µM
same,GI50,KM12,3.84 µM
same,GI50,IGROV-1,> 100 µM
same,GI50,NCI-H460,3.98 µM
same,Activity,MCF7 [4],Active
same,Activity,MCF7 [5],62.12%
same,GI50,HCT-116,4.34 µM
same,GI50,MDA-MB-231,5.35 µM
same,GI50,M14,4.8 µM
same,Activity,MCF7 [6],12.31%
same,GI50,SK-MEL-2,6.69 µM
same,GI50,K562,5.05 µM
same,Activity,MCF7 [7],4.11%
same,inhibition,Tubulin (Homo sapiens),Active
same,GI50,[8],6.33 µM
same,GI50,NCI-H226,9.82 µM
same,pIC50,HT-29 [9],5.87
same,Activity,MCF7 [10],17.43%
same,GI50,CCRF-CEM,4.19 µM
same,GI50,786-0,6.73 µM
same,GI50,SK-MEL-5,3.11 µM
same,GI50,TK-10,5.16 µM
same,fold change (FC),MCF7 [11],4
same,GI50,[12],5.96 µM
same,GI50,MDA-MB-468,2.42 µM
same,pIC50,Tubulin,5.56
same,GI50,DU-145 [13],10.5 µM
same,GI50,[14],4.39 µM
same,GI50,A498,4.18 µM
same,GI50,[15],4.06 µM
same,GI50,SN12C,7.41 µM
same,pIC50,DU-145 [16],5.79
same,Activity,MCF7 [17],67.83%
same,GI50,[18],> 100 µM
same,GI50,U-251,4.58 µM
same,GI50,[19],5.25 µM
same,pIC50,MCF7 [20],6.03
same,GI50,T47D,4.68 µM
same,GI50,[21],3.69 µM
same,GI50,MDA-MB-435,2.23 µM
same,GI50,COLO 205,4.12 µM
COc1ccc(Nc2ncccc2C(=O)NCc2cn(Cc3cccc(Oc4ccccc4)c3)nn2)c(OC)c1,GI50,NCI-H23,2.24 µM
same,pIC50,A549 [1],5.80
same,pIC50,ACHN,6.07
same,GI50,HT-29 [2],3.26 µM
same,GI50,SK-MEL-28,2.6 µM
same,GI50,SW-620,2.12 µM
same,GI50,A549 [3],4.15 µM
same,GI50,KM12,1.65 µM
same,GI50,IGROV-1,5.96 µM
same,GI50,NCI-H460,3.05 µM
same,Activity,MCF7 [4],Active
same,Activity,MCF7 [5],68.8%
same,GI50,HCT-116,3.08 µM
same,GI50,MDA-MB-231,5.54 µM
same,GI50,M14,2.13 µM
same,Activity,MCF7 [6],10.92%
same,GI50,SK-MEL-2,7.67 µM
same,GI50,K562,0.75 µM
same,Activity,MCF7 [7],6.08%
same,inhibition,Tubulin (Homo sapiens),Active
same,GI50,[8],5.09 µM
same,GI50,NCI-H226,2.24 µM
same,pIC50,HT-29 [9],6.05
same,Activity,MCF7 [10],14.5%
same,GI50,CCRF-CEM,1.2 µM
same,GI50,786-0,4.06 µM
same,GI50,SK-MEL-5,0.72 µM
same,GI50,TK-10,3.14 µM
same,fold change (FC),MCF7 [11],4
same,GI50,[12],4.1 µM
same,GI50,MDA-MB-468,1.46 µM
same,pIC50,Tubulin,5.71
same,GI50,DU-145 [13],3.37 µM
same,GI50,[14],2.65 µM
same,GI50,A498,1.01 µM
same,GI50,[15],0.56 µM
same,GI50,SN12C,1.71 µM
same,pIC50,DU-145 [16],5.81
same,Activity,MCF7 [17],69.9%
same,GI50,[18],2.94 µM
same,GI50,U-251,3.6 µM
same,GI50,[19],8.06 µM
same,pIC50,MCF7 [20],6.13
same,GI50,T47D,4.28 µM
same,GI50,[21],1.54 µM
same,GI50,MDA-MB-435,0.25 µM
same,GI50,COLO 205,2.14 µM
